Experimental data of several laboratories.
Compare with care: the assays were run in different laboratories.
Effect on: cell growth or viability

COc1cc2ncnc(N(C)c3ccc4c(c3)/C(=C/c3cccc(Cl)c3)C(=O)N4C)c2cc1OC
IC50 (H22; MTT): 4.47 µM

Cc1cccc(/C=C/C(=O)Nc2cc(-c3ccnc(N4CCC(O)CC4)c3)ccn2)c1
inhibition (HeLa; MTT; 5 µM): 74.2%

C=CC(=O)NC1CCN(c2ncc3ncnc(Nc4ccc(Oc5ccc6c(c5)ncn6C)c(C)c4)c3n2)CC1
EC50 (HPAC): 0.0351 µM

O=C(C=Cc1cccc(F)c1)Nc1cc(-c2ccnc(N3CCC(O)CC3)c2)ccn1
inhibition (HeLa; MTT; 5 µM): 82.7%

C=C(C)[C@@H]1CC[C@@H](C)C[C@H]1OCc1ccc(OC)cc1
inhibition (HeLa; MTT; 30 µM, 72 h): 54%

Cc1cccc(/C=C/C(=O)Nc2cccc(-c3ccnc(N4CCC(O)CC4)c3)c2)c1
inhibition (HeLa; MTT; 5 µM): 54.9%

COc1cccc(CNC[C@@](C)(O)[C@@H]2CC[C@@H](C)C[C@H]2OCc2ccccc2)c1
inhibition (HeLa; MTT; 30 µM, 72 h): 97.9%

Cc1nc(Nc2ccc3c(c2)CC(=O)N3)c2ccccc2n1
IC50 (H22; MTT): 10.5 µM

Cc1c(C(=O)O)ccc2c3n(nc12)[C@@H]1[C@H](C3)N(CC2CC2)[C@@]2(C(=O)Nc3cc(Cl)ccc32)[C@H]1c1cccc(Cl)c1F
GI50 (U2OS; resazurin): > 2 µM

COc1ccc(CNC[C@](O)(COCc2ccc(OC)cc2)[C@@H]2CC[C@@H](C)C[C@H]2OCc2ccc(OC)cc2)cc1
inhibition (HeLa; MTT; 10 µM, 72 h): 96.9%

COc1cc2ncnc(Nc3ccc4c(c3)/C(=C/c3cccc(Cl)c3)C(=O)N4C)c2cc1OC
IC50 (H22; MTT): 3.84 µM

CC1(C)CCC2(CC1)N[C@@H](C(=O)N[C@@H]1CC[C@@H](C(N)=O)OC1)[C@H](c1ccnc(Cl)c1F)[C@]21C(=O)Nc2cc(Cl)ccc21
GI50 (U2OS; resazurin; 72 h): > 1 µM

Cc1nc(N(C)c2ccc3c(c2)/C(=C/c2ccccc2Cl)C(=O)N3C)c2ccccc2n1
IC50 (H22; MTT): 8.98 µM

C[C@@H]1CC[C@@H]([C@](C)(O)Cn2cnc3ccccc32)[C@H](OCc2ccccc2)C1
inhibition (HeLa; MTT; 30 µM, 72 h): 89%

O=C(C=Cc1ccccc1)Nc1cccc(-c2ccnc(N3CCC(O)CC3)c2)c1
inhibition (HeLa; MTT; 5 µM): 55.7%

C=C(COCc1ccccc1)[C@@H]1CC[C@@H](C)C[C@H]1OCc1ccccc1
inhibition (HeLa; MTT; 10 µM, 72 h): 40.4%

Cc1cc(NC(=O)C=Cc2ccccc2)cc(-c2ccnc(N3CCC(O)CC3)c2)c1
inhibition (HeLa; MTT; 5 µM): 26.6%

COc1ccc(CNC[C@@](C)(O)[C@@H]2CC[C@@H](C)C[C@H]2OCc2ccccc2)cc1
inhibition (HeLa; MTT; 30 µM, 72 h): 98.9%

O=C(/C=C/c1ccc(F)cc1)Nc1cc(-c2ccnc(N3CCC(O)CC3)c2)ccn1
inhibition (HeLa; MTT; 5 µM): 81.5%
